# Screening data as filed in PubChem.
# hIAP act: human IAP activation | activation factor at 10 µM | hit rate 0.16% among 330,000 | P09923 | purified human IAP, CDP-Star luminescence, 30 min; active compounds read high; 1 = vehicle-only enzyme, 0 = enzyme-free background;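 active = activation factor of the enzyme at least 2-fold when tested at 20 µM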
# Target sequence (P09923 whole entry, looked up): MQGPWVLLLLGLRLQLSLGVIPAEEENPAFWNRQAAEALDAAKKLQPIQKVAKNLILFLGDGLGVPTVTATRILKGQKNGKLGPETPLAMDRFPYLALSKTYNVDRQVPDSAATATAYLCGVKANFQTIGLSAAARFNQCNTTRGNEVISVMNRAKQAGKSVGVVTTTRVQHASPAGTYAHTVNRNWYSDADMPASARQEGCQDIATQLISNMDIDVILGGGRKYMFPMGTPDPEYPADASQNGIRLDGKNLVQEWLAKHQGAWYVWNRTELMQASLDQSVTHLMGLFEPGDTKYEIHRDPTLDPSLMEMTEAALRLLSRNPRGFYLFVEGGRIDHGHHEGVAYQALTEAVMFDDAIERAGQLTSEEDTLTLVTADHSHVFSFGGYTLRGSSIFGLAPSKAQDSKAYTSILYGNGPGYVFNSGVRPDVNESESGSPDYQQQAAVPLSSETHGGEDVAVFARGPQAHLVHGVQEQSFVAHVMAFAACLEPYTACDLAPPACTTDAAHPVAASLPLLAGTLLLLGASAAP
# mIAP block: mouse IAP inhibition. purified mouse IAP, CDP-Star luminescence, 30 min. inhibition, % at 10 µM. hit rate 0.2% among 330,000. AID 2806;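 active = inhibition of at least 40% at 10 µM in the primary screen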;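 note: plate controls were DMSO with enzyme for no effect and no enzyme wells for full effect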
# bIAP activator: increases bovine intestinal alkaline phosphatase activity; hit rate 0.17% among 200,000; purified bovine IAP, CDP-star luminescence, 30 min; active compounds read high; fold of DMSO-control signal, blank-subtracted; AID 1016; activation factor at 20 µM;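 active = activation factor of 2 or more at 20 µM, a signal rise over negative controls twice the positive control's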
# mIAP activ: mouse IAP activation | hit rate 0.24% among 330,000 | activation factor at 10 µM | muIAP, CDP-Star luminescence, 30 min; active compounds read high; 1 = vehicle-only enzyme signal, 0 = enzyme-free wells;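 active = activation factor of at least 2 at 20 µM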
#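 System: Mouse IAP enzyme | Also added: CDP-Star substrate | Dosing: Compounds dispensed in DMSO | Schedule: 30 min enzyme-substrate-compound incubation at room temperature | Technique: Chemiluminescence readout | Control set: DMSO-only wells and no-enzyme negative control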
# bIAP inh: blocks bovine intestinal alkaline phosphatase activity; purified bovine IAP, CDP-star luminescence, 30 min; AID 1019; inhibition, % at 20 µM; 190,000 tested, under 10 active;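 active = over 50% inhibition of intestinal alkaline phosphatase at 20 µM in the single-dose screen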
#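 System: purified bovine intestinal alkaline phosphatase (IAP) enzyme; Input: IAP diluted 1/65,000,000 in the well; Measured by: CDP-star luminescence signal; Compound dosing: 20 µM single dose; Incubation: 30 min reaction at room temperature.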
# hIAP inh: human IAP inhibition. P09923. purified IAP, CDP-Star luminescence, 30 min. inhibition, % at 10 µM. hit rate 0.12% among 330,000;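 active = inhibition reaching a set limit with compound at 10 µM in the primary screen, cut at about 35% in these data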;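 note: plate controls were DMSO wells with enzyme for no effect and no-enzyme buffer wells for full effect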
# mIAP inh confirm: mouse IAP inhibition confirmation | shares compounds with mIAP block | purified mouse IAP, CDP-Star luminescence, 30 min | inhibition, % at 10 µM | hit rate 4.7% among 11,000 | AID 434971;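 active = inhibition of at least 40% at 10 µM in either of the two replicates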;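 note: plate controls were DMSO wells with enzyme for no effect and buffer wells lacking enzyme for full effect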
# * hit, by the source's call; / = not tested or not shown. Most compounds without a hit are left out; they make up all but 0.77% or so of the library.
SMILES,hIAP act,mIAP block,bIAP activator,mIAP activ,bIAP inh,hIAP inh,mIAP inh confirm
COc1cc(/C=C/C(=O)CC(=O)/C=C/c2ccc(O)c(OC)c2)ccc1O,/,58*,1,0.42,2,/,49*
C[C@H](CO)N1C[C@H](C)[C@@H](CN(C)S(C)(=O)=O)Oc2ccc(NC(=O)Nc3ccc4c(c3)OCO4)cc2C1=O,0.96,-30,/,1.3,/,4,/
NS(=O)(=O)c1ccc(N=Nc2c(=O)[nH]n3c(=O)c4c([nH]c23)CCCC4)cc1,1.7,48*,0.5,0.52,/,-66,63*
CC(=O)Oc1cc(O)c2c(=O)c(OC(C)=O)c(-c3ccc(OC(C)=O)c(OC(C)=O)c3)oc2c1,0.69,43*,/,0.57,/,31,45*
Cc1onc(-c2ccccc2)c1CNC(=O)Nc1cccc(Cl)c1,1.3,-302,/,4*,/,-26,-133
CC(C)(C)OC(=O)NCCc1nnc(S(=O)(=O)Cc2ccc(Cl)cc2Cl)o1,0.95,2,0.9,0.98,5,5,/
C#CCOCCOCCOCCNc1nc(N2CCN(C(=O)CCCCCCCCCCNC(=O)[C@H](CCCCN)n3cc(CCCC(=O)O)nn3)CC2)nc(N2CCN(C(=O)CCCCCCCCCCNC(=O)[C@H](CCCN=C(N)N)n3cc(C[C@@H](C)CC)nn3)CC2)n1,1,-124,/,2.2*,/,-2,-167
CCc1cccc(CC)c1NC(=O)CN1C2CCCC1CC(NC(=O)Nc1cccc(OC)c1)C2 (stereo not given),1.9,-175,1.4,2.7*,-39,-91,-136
O=C(COC(=O)c1ccc(Br)o1)Nc1ncc([N+](=O)[O-])s1,0.88,61*,/,0.39,/,12,59*
Cc1cc(-c2ccccc2)n(-c2ccccc2)n1,1.2,72*,/,0.28,/,-21,85*
Cc1onc(-c2ccccc2)c1C(=O)Nc1ccc(OC(C)C)cc1,1.1,-2,0.8,1,16,-12,/
O=[N+]([O-])c1ccc(O)c(/C=N/n2cnc3ccccc32)c1,0.87,3,0.9,0.97,9,13,/
COc1ccc(C2CC(c3ccccc3C(F)(F)F)=NN2c2ccc(S(N)(=O)=O)cc2)cc1 (stereo not given),/,-123,/,2.2*,/,/,-121
O=C(CCN1C(=O)/C(=C\c2ccco2)SC1=S)Nc1ccc(C(=O)O)c(O)c1,1.2,56*,/,0.44,/,-16,76*
C[C@@H](NC(=O)c1nc[nH]c1C(=O)N[C@H](C)c1ccccc1)c1ccccc1,1.2,2,/,0.98,/,-20,/
Cc1nc2ccccc2c(=O)n1/N=C/c1ccc(O)c(O)c1O,0.99,57*,/,0.43,/,1,81*
O=C(NNC(=O)C1CCCCC1)c1ccco1,1.2,8,0.9,0.92,7,-16,/
O=C(N/N=C/c1cccnc1)c1cc(O)c(O)c(O)c1,1.1,42*,/,0.58,/,-14,58*
CCOC(=O)c1ccc(Nc2ncnc3nc[nH]c23)cc1,1.8,4,1.2,0.96,-16,-78,/
CC/C(C)=N/Nc1nc2c(c(=O)[nH]c(=O)n2C)n1CCc1ccccc1,1.2,41*,1,0.59,2,-16,47*
Cc1cccc(N2CSC3=C(C#N)C(c4ccc(C)o4)CC(=O)N3C2)c1 (stereo not given),1.1,58*,1,0.42,-1,-5,63*
Cc1cc(-c2nn(-c3ccccc3F)cc2CN2CCC(C(N)=O)CC2)c(C)s1,1,-11,1.1,1.1,-6,-1,/
O=C(/C=C/c1ccc(O)c(O)c1)OC(Cc1ccc(O)c(O)c1)C(=O)O (stereo not given),0.69,77*,/,0.23,/,31,78*
CCc1ccc(NC(=O)NCC2CCN(Cc3cccc(Cl)c3)CC2)cc1,1.5,-209,/,3.1*,/,-54,-120
Cc1cc(O)c(N=Cc2cc3c(cc2[N+](=O)[O-])OCO3)cc1C,1.3,51*,/,0.49,/,-34,60*
O=C(C[C@@H]1C/C=C\C[C@@H](NC(=O)OCC2c3ccccc3-c3ccccc32)C(=O)OC[C@@H](Cc2ccccc2)NC1=O)NCCO,0.98,-2,/,1,/,2,/
COc1ccc(/C=N/N2C(=O)CSC2=S)cc1Br,1.1,22,/,0.78,/,-13,/
O=C1CSC(=S)N1/N=C/c1ccc(O)c(O)c1O,1.1,92*,/,0.084,/,-5,88*
